In brackets after ≈: the same amount, converted by molar mass.
Columns and labels:
Liver = assay: Half life in CD-1 mouse liver microsomes; format: ADME, Microsome
Method in brief: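 CD-1 mouse liver microsomes; compound from 2 mM DMSO stock in 0.1 M sodium phosphate pH 7.4 with NADPH, preincubated 5 min at 37 °C before microsomes added. Aliquots taken at 0–60 min and quenched with ice-cold acetonitrile, run in duplicate. Minus-NADPH control sampled at 0 and 60 min. Remaining parent measured by isocratic C8 HPLC with UV at 220 nm.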

[1] = system: Mycobacterium tuberculosis; assay: Antitubercular activity against Mycobacterium tuberculosis H37Rv in GAST media with glycerol and alanine after 7 to 14 days by broth microdilution method; format: functional
[2] = system: Mycobacterium tuberculosis; assay: Antitubercular activity against Mycobacterium tuberculosis H37Rv in Middlebrook 7H9 broth with glucose after 7 to 14 days by broth microdilution method; format: functional
Method in brief: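 Broth microdilution of H37Rv in 7H9 with 0.8 g/L NaCl, 5 g/L BSA fraction V, 4 g/L glucose and 0.05% Tyloxapol. Run in quadruplicate from DMSO stocks with DMSO controls; isoniazid positive control.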

Vero = assay: Cytotoxicity against african green monkey Vero cells after 72 hrs by MTT assay; format: cell-based; settings: Chlorocebus sabaeus
Method in brief: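 Vero (CCL-81) cells in MEM with 10% FBS, penicillin-streptomycin and Glutamax, seeded at 3.0×10⁴ per well and left to adhere overnight. Compounds added from DMSO at final 100–0.16 μM, triplicate, for 72 h at 37 °C, 4.5% CO2. Then MTT 1.0 mg/mL in phenol-red-free RPMI for 3 h, formazan dissolved in isopropanol, A570 minus A690. Viability taken relative to DMSO control; EC50 from dose-response curves.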

[3] = system: Mycobacterium tuberculosis; assay: Antitubercular activity against Mycobacterium tuberculosis H37Rv in Middlebrook 7H9 broth with butyrate after 7 to 14 days by broth microdilution method; format: functional
[4] = Therapeutic index, ratio of EC50 for african green monkey Vero cells to MIC for Mycobacterium tuberculosis H37Rv; format: cell-based; settings: read-out: TI
Liver microsomes [5] = assay: Half life in human liver microsomes; format: ADME, Microsome
Liver microsomes [6] = assay: Drug metabolism in human liver microsomes; format: ADME, Microsome
[7] = Solubility of the compound; format: physicochemical

SMILES	t1/2 (Liver) [min]	MIC99 [1] [µM]	MIC99 [2] [µM]	EC50 (Vero) [µM]	MIC99 [3] [µM]	selectivity ratio [4]	t1/2 (Liver microsomes [5]) [min]	Drug metabolism (Liver microsomes [6])	solubility [7]
O=C(Nc1nc(-c2ccccn2)cs1)c1ccc(Br)cc1	6.8	0.049 (≈ 0.0177 µg/mL)	0.19 (≈ 0.0684 µg/mL)	4.7	0.098 (≈ 0.0353 µg/mL)	–	–	–	–
O=C(Nc1nc(-c2ccccn2)cs1)c1cccc(F)c1F	–	0.098 (≈ 0.0311 µg/mL)	0.39 (≈ 0.124 µg/mL)	7.2	0.19 (≈ 0.0603 µg/mL)	18	–	–	–
O=C(Nc1nc(-c2ccccn2)cs1)c1ccccn1	–	1.6 (≈ 0.452 µg/mL)	6.3 (≈ 1.78 µg/mL)	5.4	3.1 (≈ 0.875 µg/mL)	0.9	–	–	–
Cc1cccc(C(=O)Nc2nc(-c3ccccn3)cs2)c1	6.7	0.049 (≈ 0.0145 µg/mL)	0.19 (≈ 0.0561 µg/mL)	4.1	0.049 (≈ 0.0145 µg/mL)	11	–	–	–
COc1ccc(C(=O)Nc2nc(-c3ccccn3)cs2)cc1	16	0.098 (≈ 0.0305 µg/mL)	0.39 (≈ 0.121 µg/mL)	9.2	0.19 (≈ 0.0592 µg/mL)	24	–	–	–
COc1ccccc1C(=O)Nc1nc(-c2ccccn2)cs1	–	1.6 (≈ 0.498 µg/mL)	6.3 (≈ 1.96 µg/mL)	43.5	3.1 (≈ 0.965 µg/mL)	7	–	–	–
O=C(Nc1nc(-c2ccccn2)cs1)c1cccc(OCc2ccccc2)c1	–	0.19 (≈ 0.0736 µg/mL)	0.39 (≈ 0.151 µg/mL)	14.4	0.049 (≈ 0.019 µg/mL)	32	–	–	–
O=C(Nc1nc(-c2ccccn2)cs1)c1cccc(Cl)c1	19	0.049 (≈ 0.0155 µg/mL)	0.19 (≈ 0.06 µg/mL)	7	0.024 (≈ 0.00758 µg/mL)	30	28	Active	–
O=C(Nc1nc(-c2ccccn2)cs1)c1c(F)cccc1F	–	0.19 (≈ 0.0603 µg/mL)	0.78 (≈ 0.248 µg/mL)	3.2	0.78 (≈ 0.248 µg/mL)	4	–	–	–
O=C(Nc1nc(-c2ccccn2)cs1)c1cc(F)ccc1F	–	0.098 (≈ 0.0311 µg/mL)	0.39 (≈ 0.124 µg/mL)	3.3	0.19 (≈ 0.0603 µg/mL)	8	–	–	–
O=C(Nc1nc(-c2ccccn2)cs1)c1cccc(Br)c1	11	0.049 (≈ 0.0177 µg/mL)	0.098 (≈ 0.0353 µg/mL)	16.1	0.024 (≈ 0.00865 µg/mL)	–	–	–	–
O=C(Nc1nc(-c2ccccn2)cs1)c1ccccc1	–	0.19 (≈ 0.0535 µg/mL)	0.39 (≈ 0.11 µg/mL)	7.1	0.19 (≈ 0.0535 µg/mL)	18	–	–	–
Cc1ccc(C(=O)Nc2nc(-c3ccccn3)cs2)cc1	–	0.098 (≈ 0.0289 µg/mL)	0.39 (≈ 0.115 µg/mL)	10.5	0.19 (≈ 0.0561 µg/mL)	27	–	–	–
O=C(Nc1nc(-c2ccccn2)cs1)c1cc(F)cc(F)c1	–	0.049 (≈ 0.0155 µg/mL)	0.19 (≈ 0.0603 µg/mL)	1.5	0.098 (≈ 0.0311 µg/mL)	8	–	–	–
CC(=O)c1ccccc1C(=O)Nc1nc(-c2ccccn2)cs1	–	3.13 (≈ 1.01 µg/mL)	12.5 (≈ 4.04 µg/mL)	86.7	12.5 (≈ 4.04 µg/mL)	7	–	–	–
CC(=O)c1cccc(C(=O)Nc2nc(-c3ccccn3)cs2)c1	–	0.098 (≈ 0.0317 µg/mL)	0.39 (≈ 0.126 µg/mL)	1.5	0.19 (≈ 0.0614 µg/mL)	4	–	–	–
O=C(Nc1nc(-c2ccccn2)cs1)c1cccc(F)c1	–	0.049 (≈ 0.0147 µg/mL)	0.19 (≈ 0.0569 µg/mL)	1.2	0.098 (≈ 0.0293 µg/mL)	3	–	–	–
O=C(Nc1nc(-c2ccccn2)cs1)c1ccccc1OCc1ccccc1	–	50 (≈ 19.4 µg/mL)	> 50	–	> 50	–	–	–	Insoluble

— ChEMBL document CHEMBL2440116, “Structure-activity relationships of 2-aminothiazoles effective against Mycobacterium tuberculosis” (Bioorg Med Chem, 2013)
